Here are results for four compounds from ChEMBL document CHEMBL1123794, “Synthesis, conformation, and dopaminergic activity of 5,6-ethano-bridged derivatives of selective dopaminergic 3-benzazepines” (J Med Chem, 1987).

The inhibition is the drop in the measured response relative to a control, in per cent.

Assay [1] addresses D(2) dopamine receptor (Bos taurus) (UniProt P20288). The assay is described as follows: Inhibitory activity against Dopamine receptor D2 by displacement of [3H]spiroperidol from bovine pituitary at 10 uM. Background: In a radioligand displacement assay an active substance lowers the binding of a labelled ligand.
Assay [2] concerns the target D(1A) dopamine receptor (Rattus norvegicus) (UniProt P18901). Briefly: Inhibitory activity against Dopamine receptor D1 by displacement of [3H]fenoldopam from homogenated rat striatum.
The nature of assay [3]: Tested for dopamine-sensitive adenylate cyclase stimulation. It is filed as functional.
Assay [4] is described as follows: Tested for dopamine-sensitive adenylate cyclase stimulation expressed as %DA stimulation at 10 uM. The assay is classed as functional.
A short description of assay [5]: Tested for dopamine-sensitive adenylate cyclase stimulation expressed as ED50. The assay is classed as functional. A digest of the protocol:
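EC50 is the concentration giving 50% of the maximal adenylate cyclase stimulation attainable with that same compound.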

Sequence of D(1A) dopamine receptor (Rattus norvegicus) (P18901 whole entry): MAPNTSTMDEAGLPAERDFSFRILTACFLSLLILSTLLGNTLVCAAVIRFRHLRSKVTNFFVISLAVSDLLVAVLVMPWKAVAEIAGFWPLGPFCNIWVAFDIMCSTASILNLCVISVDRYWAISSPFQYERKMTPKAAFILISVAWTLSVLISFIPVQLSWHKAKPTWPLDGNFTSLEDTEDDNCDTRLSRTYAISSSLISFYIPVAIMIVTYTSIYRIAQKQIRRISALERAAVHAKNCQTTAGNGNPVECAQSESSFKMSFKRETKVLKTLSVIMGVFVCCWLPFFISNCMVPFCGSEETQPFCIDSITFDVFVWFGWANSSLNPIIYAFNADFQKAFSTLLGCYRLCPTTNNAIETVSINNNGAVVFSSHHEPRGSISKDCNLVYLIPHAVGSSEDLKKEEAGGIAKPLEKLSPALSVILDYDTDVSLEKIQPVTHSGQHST
Sequence of D(2) dopamine receptor (Bos taurus) (P20288 whole entry): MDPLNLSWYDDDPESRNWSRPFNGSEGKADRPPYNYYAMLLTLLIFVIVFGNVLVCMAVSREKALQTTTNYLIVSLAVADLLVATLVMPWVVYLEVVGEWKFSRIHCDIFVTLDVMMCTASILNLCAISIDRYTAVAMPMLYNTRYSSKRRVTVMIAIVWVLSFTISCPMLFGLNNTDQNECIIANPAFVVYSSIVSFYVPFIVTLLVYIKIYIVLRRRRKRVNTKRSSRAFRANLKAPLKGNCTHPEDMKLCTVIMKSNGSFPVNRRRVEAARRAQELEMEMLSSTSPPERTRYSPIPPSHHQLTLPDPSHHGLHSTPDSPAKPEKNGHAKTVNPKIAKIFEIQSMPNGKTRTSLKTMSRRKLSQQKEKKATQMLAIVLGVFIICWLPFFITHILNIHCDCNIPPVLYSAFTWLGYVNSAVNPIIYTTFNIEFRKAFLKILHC

In assay [1], `Oc1cc2c3c(c1O)CC[C@H]3CNC[C@@H]2c1ccccc1` gave an inhibition of 0%. The K bind in assay [2] was 1.22 µM. In addition, the Control in assay [3] turned out to be 20%. Also, the DA stim in assay [4] worked out at 15%.
Turning to `Oc1cc2c3c(c1O)CC[C@@H]3CNC[C@@H]2c1ccccc1`, in assay [1], the inhibition came to 14%. In assay [2], this compound yielded a K bind of 0.024 µM. The DA stim in assay [4] stood at 62%. This compound came in with an ED50 in assay [5] of 430 nM.
In the case of `NCCc1ccc(O)c(O)c1`, the ED50 in assay [5] came out at 3500 nM.
`Oc1cc2c(cc1O)[C@@H](c1ccccc1)CNCC2` showed a K bind in assay [2] of 0.0051 µM. For the same compound, in assay [4], the DA stim came out at 66%. This compound also displayed an ED50 in assay [5] of 63 nM.
